Results published in ChEMBL document CHEMBL4257460, “Synthesis and antifungal activity of novel oxazolidin-2-one-linked 1,2,3-triazole derivatives” (2017).
In brackets after ≈: the same amount, converted by molar mass.

Experiments:
Format in all cases: functional
Candida albicans = experiment: Antifungal activity against Candida albicans ATCC 10231 by M27-A3 guideline based method
Procedure, shortened: (§1)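 Broth microdilution per CLSI (M38-A for filamentous fungi, M27-A3 for yeasts), in MOPS-buffered RPMI-1640 medium. Itraconazole served as the reference antifungal. The MIC was read as the endpoint and expressed in µg/mL.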

Candida tropicalis = experiment: Antifungal activity against Candida tropicalis ATCC 13803 by M27-A3 guideline based method; procedure, shortened: as §1
Cyberlindnera jadinii = experiment: Antifungal activity against Candida utilis ATCC 9226 by M27-A3 guideline based method; conditions: Williopsis jadinii; procedure, shortened: as §1
Pichia kudriavzevii = experiment: Antifungal activity against Candida krusei ATCC 14243 by M27-A3 guideline based method; procedure, shortened: as §1
Nakaseomyces glabratus = experiment: Antifungal activity against Candida glabrata ATCC 34138 by M27-A3 guideline based method; procedure, shortened: as §1
Candida parapsilosis = experiment: Antifungal activity against Candida parapsilosis ATCC 22019 by M27-A3 guideline based method; conditions: Lodderomyces parapsilosis; procedure, shortened: as §1
Mucor hiemalis = experiment: Antifungal activity against Mucor hiemalis ATCC 8690 by M38-A guideline based method; procedure, shortened: as §1
Aspergillus fumigatus = experiment: Antifungal activity against Aspergillus fumigatus ATCC 16907 by M38-A guideline based method; procedure, shortened: as §1
[1] = tested on: Cutaneotrichosporon cutaneum; experiment: Antifungal activity against Trichosporon cutaneum ATCC 28592 by M38-A guideline based method; procedure, shortened: as §1
Rhizopus arrhizus = experiment: Antifungal activity against Rhizopus oryzae ATCC 10329by M38-A guideline based method; procedure, shortened: as §1

Compound: O=C(c1ccccc1)c1nnn(CCn2c(-c3ccccc3)c(-c3ccccc3)oc2=O)c1-c1ccccc1
- MIC (Candida albicans): 8 µg/mL (≈ 15.6 µM)
- MIC (Candida tropicalis): 8 µg/mL (≈ 15.6 µM)
- MIC (Cyberlindnera jadinii): 8 µg/mL (≈ 15.6 µM)
- MIC (Pichia kudriavzevii): 8 µg/mL (≈ 15.6 µM)
- MIC (Nakaseomyces glabratus): 2 µg/mL (≈ 3.9 µM)
- MIC (Candida parapsilosis): 8 µg/mL (≈ 15.6 µM)
- MIC (Mucor hiemalis): 16 µg/mL (≈ 31.2 µM)
- MIC (Aspergillus fumigatus): 16 µg/mL (≈ 31.2 µM)
- MIC [1]: 8 µg/mL (≈ 15.6 µM)
- MIC (Rhizopus arrhizus): 16 µg/mL (≈ 31.2 µM)

Compound: Cc1ccc(S(=O)(=O)c2nnn(CCn3c(-c4ccccc4)c(-c4ccccc4)oc3=O)c2-c2ccc(Cl)cc2)cc1
- MIC (Candida albicans): 8 µg/mL (≈ 13.4 µM)
- MIC (Candida tropicalis): 8 µg/mL (≈ 13.4 µM)
- MIC (Cyberlindnera jadinii): 8 µg/mL (≈ 13.4 µM)
- MIC (Pichia kudriavzevii): 8 µg/mL (≈ 13.4 µM)
- MIC (Nakaseomyces glabratus): 4 µg/mL (≈ 6.7 µM)
- MIC (Candida parapsilosis): 8 µg/mL (≈ 13.4 µM)
- MIC (Mucor hiemalis): 16 µg/mL (≈ 26.8 µM)
- MIC (Aspergillus fumigatus): 4 µg/mL (≈ 6.7 µM)
- MIC [1]: 8 µg/mL (≈ 13.4 µM)
- MIC (Rhizopus arrhizus): 16 µg/mL (≈ 26.8 µM)

Compound: Cc1ccc(-c2c(S(=O)(=O)c3ccc(C)cc3)nnn2CCn2c(-c3ccccc3)c(-c3ccccc3)oc2=O)cc1
- MIC (Candida albicans): 1 µg/mL (≈ 1.73 µM)
- MIC (Candida tropicalis): 8 µg/mL (≈ 13.9 µM)
- MIC (Cyberlindnera jadinii): 4 µg/mL (≈ 6.94 µM)
- MIC (Pichia kudriavzevii): 8 µg/mL (≈ 13.9 µM)
- MIC (Nakaseomyces glabratus): 2 µg/mL (≈ 3.47 µM)
- MIC (Candida parapsilosis): 0.25 µg/mL (≈ 0.434 µM)
- MIC (Mucor hiemalis): 16 µg/mL (≈ 27.7 µM)
- MIC (Aspergillus fumigatus): 8 µg/mL (≈ 13.9 µM)
- MIC [1]: 8 µg/mL (≈ 13.9 µM)
- MIC (Rhizopus arrhizus): 16 µg/mL (≈ 27.7 µM)

Compound: Cc1ccc(S(=O)(=O)c2nnn(CCn3c(-c4ccccc4)c(-c4ccccc4)oc3=O)c2-c2ccc(Cl)s2)cc1
- MIC (Candida albicans): 8 µg/mL (≈ 13.3 µM)
- MIC (Candida tropicalis): 8 µg/mL (≈ 13.3 µM)
- MIC (Cyberlindnera jadinii): 8 µg/mL (≈ 13.3 µM)
- MIC (Pichia kudriavzevii): 2 µg/mL (≈ 3.32 µM)
- MIC (Nakaseomyces glabratus): 2 µg/mL (≈ 3.32 µM)
- MIC (Candida parapsilosis): 4 µg/mL (≈ 6.63 µM)
- MIC (Mucor hiemalis): 16 µg/mL (≈ 26.5 µM)
- MIC (Aspergillus fumigatus): 16 µg/mL (≈ 26.5 µM)
- MIC [1]: 8 µg/mL (≈ 13.3 µM)
- MIC (Rhizopus arrhizus): 16 µg/mL (≈ 26.5 µM)

Compound: CCC(C)n1ncn(-c2ccc(N3CCN(c4ccc(OCC5COC(Cn6cncn6)(c6ccc(Cl)cc6Cl)O5)cc4)CC3)cc2)c1=O (stereo not given) [ITRACONAZOLE]
- MIC (Candida albicans): 0.03 µg/mL (≈ 0.0425 µM)
- MIC (Candida tropicalis): 0.06 µg/mL (≈ 0.085 µM)
- MIC (Cyberlindnera jadinii): 0.25 µg/mL (≈ 0.354 µM)
- MIC (Pichia kudriavzevii): 0.25 µg/mL (≈ 0.354 µM)
- MIC (Nakaseomyces glabratus): 1 µg/mL (≈ 1.42 µM)
- MIC (Candida parapsilosis): 0.06 µg/mL (≈ 0.085 µM)
- MIC (Mucor hiemalis): 4 µg/mL (≈ 5.67 µM)
- MIC (Aspergillus fumigatus): 1 µg/mL (≈ 1.42 µM)
- MIC [1]: 8 µg/mL (≈ 11.3 µM)
- MIC (Rhizopus arrhizus): 1 µg/mL (≈ 1.42 µM)

Compound: Cc1ccc(S(=O)(=O)c2nnn(CCn3c(-c4ccccc4)c(-c4ccccc4)oc3=O)c2-c2cccc([N+](=O)[O-])c2)cc1
- MIC (Candida albicans): 8 µg/mL (≈ 13.2 µM)
- MIC (Candida tropicalis): 8 µg/mL (≈ 13.2 µM)
- MIC (Cyberlindnera jadinii): 8 µg/mL (≈ 13.2 µM)
- MIC (Pichia kudriavzevii): 8 µg/mL (≈ 13.2 µM)
- MIC (Nakaseomyces glabratus): 0.12 µg/mL (≈ 0.197 µM)
- MIC (Candida parapsilosis): 0.5 µg/mL (≈ 0.823 µM)
- MIC (Mucor hiemalis): 16 µg/mL (≈ 26.3 µM)
- MIC (Aspergillus fumigatus): 16 µg/mL (≈ 26.3 µM)
- MIC [1]: 2 µg/mL (≈ 3.29 µM)
- MIC (Rhizopus arrhizus): 16 µg/mL (≈ 26.3 µM)

Compound: Cc1ccc(S(=O)(=O)c2nnn(CCn3c(-c4ccccc4)c(-c4ccccc4)oc3=O)c2-c2ccccc2)cc1
- MIC (Candida albicans): 8 µg/mL (≈ 14.2 µM)
- MIC (Candida tropicalis): 8 µg/mL (≈ 14.2 µM)
- MIC (Cyberlindnera jadinii): 8 µg/mL (≈ 14.2 µM)
- MIC (Pichia kudriavzevii): 0.5 µg/mL (≈ 0.889 µM)
- MIC (Nakaseomyces glabratus): 1 µg/mL (≈ 1.78 µM)
- MIC (Candida parapsilosis): 8 µg/mL (≈ 14.2 µM)
- MIC (Mucor hiemalis): 4 µg/mL (≈ 7.11 µM)
- MIC (Aspergillus fumigatus): 2 µg/mL (≈ 3.55 µM)
- MIC [1]: 8 µg/mL (≈ 14.2 µM)
- MIC (Rhizopus arrhizus): 16 µg/mL (≈ 28.4 µM)

Compound: N#Cc1nnn(CCn2c(-c3ccccc3)c(-c3ccccc3)oc2=O)c1-c1ccccc1
- MIC (Candida albicans): 8 µg/mL (≈ 18.5 µM)
- MIC (Candida tropicalis): 8 µg/mL (≈ 18.5 µM)
- MIC (Cyberlindnera jadinii): 8 µg/mL (≈ 18.5 µM)
- MIC (Pichia kudriavzevii): 0.5 µg/mL (≈ 1.15 µM)
- MIC (Nakaseomyces glabratus): 0.12 µg/mL (≈ 0.277 µM)
- MIC (Candida parapsilosis): 8 µg/mL (≈ 18.5 µM)
- MIC (Mucor hiemalis): 2 µg/mL (≈ 4.61 µM)
- MIC (Aspergillus fumigatus): 16 µg/mL (≈ 36.9 µM)
- MIC [1]: 8 µg/mL (≈ 18.5 µM)
- MIC (Rhizopus arrhizus): 16 µg/mL (≈ 36.9 µM)

Compound: Cc1ccc(S(=O)(=O)c2nnn(CCn3c(-c4ccccc4)c(-c4ccccc4)oc3=O)c2-c2ccc([N+](=O)[O-])cc2)cc1
- MIC (Candida albicans): 4 µg/mL (≈ 6.58 µM)
- MIC (Candida tropicalis): 8 µg/mL (≈ 13.2 µM)
- MIC (Cyberlindnera jadinii): 4 µg/mL (≈ 6.58 µM)
- MIC (Pichia kudriavzevii): 0.25 µg/mL (≈ 0.411 µM)
- MIC (Nakaseomyces glabratus): 4 µg/mL (≈ 6.58 µM)
- MIC (Candida parapsilosis): 8 µg/mL (≈ 13.2 µM)
- MIC (Mucor hiemalis): 16 µg/mL (≈ 26.3 µM)
- MIC (Aspergillus fumigatus): 2 µg/mL (≈ 3.29 µM)
- MIC [1]: 8 µg/mL (≈ 13.2 µM)
- MIC (Rhizopus arrhizus): 16 µg/mL (≈ 26.3 µM)

Compound: Cc1ccc(S(=O)(=O)c2nnn(CCn3c(-c4ccccc4)c(-c4ccccc4)oc3=O)c2-c2cccs2)cc1
- MIC (Candida albicans): 8 µg/mL (≈ 14.1 µM)
- MIC (Candida tropicalis): 8 µg/mL (≈ 14.1 µM)
- MIC (Cyberlindnera jadinii): 8 µg/mL (≈ 14.1 µM)
- MIC (Pichia kudriavzevii): 8 µg/mL (≈ 14.1 µM)
- MIC (Nakaseomyces glabratus): 1 µg/mL (≈ 1.76 µM)
- MIC (Candida parapsilosis): 8 µg/mL (≈ 14.1 µM)
- MIC (Mucor hiemalis): 16 µg/mL (≈ 28.1 µM)
- MIC (Aspergillus fumigatus): 8 µg/mL (≈ 14.1 µM)
- MIC [1]: 8 µg/mL (≈ 14.1 µM)
- MIC (Rhizopus arrhizus): 16 µg/mL (≈ 28.1 µM)

Compound: CC(=O)c1nnn(CCn2c(-c3ccccc3)c(-c3ccccc3)oc2=O)c1C
- MIC (Candida albicans): 8 µg/mL (≈ 20.6 µM)
- MIC (Candida tropicalis): 8 µg/mL (≈ 20.6 µM)
- MIC (Cyberlindnera jadinii): 8 µg/mL (≈ 20.6 µM)
- MIC (Pichia kudriavzevii): 8 µg/mL (≈ 20.6 µM)
- MIC (Nakaseomyces glabratus): 2 µg/mL (≈ 5.15 µM)
- MIC (Candida parapsilosis): 4 µg/mL (≈ 10.3 µM)
- MIC (Mucor hiemalis): 16 µg/mL (≈ 41.2 µM)
- MIC (Aspergillus fumigatus): 16 µg/mL (≈ 41.2 µM)
- MIC [1]: 8 µg/mL (≈ 20.6 µM)
- MIC (Rhizopus arrhizus): 8 µg/mL (≈ 20.6 µM)
